In the EternaBench riboswitch data:

Test system: MS2 coat protein
Assay: apparent Kd, MS2 coat protein; higher = weaker binding; RNA-MaP array; FMN 200 µM where present
Method in brief: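 Designs were transcribed by stalled E. coli RNA polymerase on Illumina sequencing-chip clusters. They were titrated with SNAP-549-labelled MS2 coat protein from 0.7 or 1.5 nM, doubling to 3 µM, without and then with constant ligand. Buffer: 100 mM Tris-HCl pH 7.5, 80 mM KCl, 4 mM MgCl2, BSA, DTT, yeast tRNA, Tween-20. Green signal was normalised to red-channel RNA signal and control-cluster median Fmax. Apparent Kd is the median of filtered per-cluster binding-curve fits.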

[1] = designed as: OFF switch for flavin mononucleotide, no ligand
[2] = ligand present: flavin mononucleotide, designed as: OFF switch for flavin mononucleotide
[3] = designed as: ON switch for flavin mononucleotide, no ligand
[4] = ligand present: flavin mononucleotide, designed as: ON switch for flavin mononucleotide

Sequence	apparent Kd [1] [nM]	apparent Kd [2] [nM]	apparent Kd [3] [nM]	apparent Kd [4] [nM]
GGGUACGCAGGAUAUACAUGAAAAAAAAAAAAAAAAAAAAAACAUGAGGAUCACCCAUGUAGAAGGGCGUAUCC	232	571		
CUAUAUAAUACCUCAUGUACAUGAGGAUCACCCAUGUUAACUAAGGAUAUAUAUAUAUUAAUAAUGUAGAAGGUAGUACUAUUU	16	11.8		
UUGGACGUCGUAGGAUAUGUAGGAUAUUCCUACAUGAGGAUCACCCAUGUUGACACGGAAGAAGGACAGAAGGACGAUGUCCAU			11.6	4.23
GGGUACAUGGGAGGAUAUGGGAAGAUACAUGAGGAUCACCCAUGUUUAAGAAUGCCGAGAGGCAACUAGAAGGCCCAUGUACCG			1040	49
ACGCGUUGGGAGAAGGUACAUUAAAUUAGUUUAACAUGAGGAUCACCCAUGUAAGGAUAUCCCAUCGUGUAAUAUUAUACAGCA	10.2	12.2		
UCGUUGUCAGGAUAUCGUUAAUUUAAUUGUUUGUAUUAGUUCGAGAAGGGACAUGAGGAUCACCCAUGUUUGCU	31	86.8		
UAUAUAUAGUAAGGAUAUGUAUUUAUGUUAUAAACAGAAGGUACUGACAUGAGGAUCACCCAUGUUUUAGUGUGGGCAUGUAGA	87.9	122		
UGGAUGGUAUGAGGAUAUGCGCGCGAAACGCGCGCAGAAGGCAUGUCAAUAGACAUGAGGAUCACCCAUGUAUUAUCCAUCCAC			192	13
AAAAAAAAGGGUGAGGAUAUAGAAAAAAAAACAUGAGGAUCACCCAUGUGAAAAAAAAAAAAAAGCUAGAAGGCACAAAAAAAAAA			243	162
UGAUAGGACAGAGGAUAUGCCGAUAGGAUCUACUAUCGAAGAAUCCUCACAUGAGGAUCACCCAUGUAGAAGGCUGUCCUAUCU	23	140		
GGGAAGUUAGGAUAUGCUGCUCGUCACUUGCGUGAUGAGUAGCAGAAGGGACAUGAGGAUCACCCAUGUAAAAA	51.1	26.8		
AAAUCGGCGGAGAAGGGACCUUUACCCUAUCGGUCAGGAUAUCCGCUACAUGAGGAUCACCCAUGUGCCGGGUGUCCGCGUGUG	22.2	12.2		
AGCUAUUACGAAGGAUAUUCUGACAUGAGGAUCACCCAUGUCUUCAUGAUUUAUUGUGAUCACAUGAAGAAGGUCGUACUAACA			198	48.3
GCUUCCCAUGUGAGGAUAUGUAGGGUUAACCCGAGGCAGAAGGCACAUGAGGAUCACCCAUGUUAAAACUUCUA	29	60.6		
GCUUGGCGAGGAUAUACAUGAGGAUCACCCAUGUGAGAGAAUAAAGUGAGGAAGAAAAGUAGAAGGCGCUGAGG	54	271		
AAGUCGUGAGGAUAUACAUGGAUAUACAUUUAUGUAAAACUACAUGAGGAUCACCCAUGUAGAAGGCACGAAUA	50.7	128		
GUGGCUAGUACAGGAUAUUAGUGCGUGUAGUAUUGAGAAGGGUACAUGAGGAUCACCCAUGUGAUCAAUCACUGUUAAGGUCGC	252	177		
AUAUCGUCAGGAUAUGCUAGUAAAUGUUUCAUUUCUUCAUAGCAGAAGGGACAUGAGGAUCACCCAUGUAAGUC	37.6	39.6		
GGAGCAUAUGUCAGGAUAUCGUGGUCGAUAGAUCACGAGAAGGGACAUGAGGAUCACCCAUGUCUGUCCGCUCC	14.2	16.4		
GGGUCAAUCUUUAGGUGGCGAGACUAGGAUAUGAGUGGUCCCACAUGAGGAUCACCCAUGUGUACUUAGAAGGAGUAGCGCCGU			160	184
CUGCGGUAGGAGAAGGACGGCGGGUUAUUUUCGUACAUGAGGAUCACCCAUGUAGGAUAUCCUACCUCAGGCGGCCUACUACAG	19.9	30		
UUUGUUUAGGUAGGAUAUACUUUUAAUUUCUCUUUCCUUACAUGAGGAUCACCCAUGUUUACAUUGUAGAAGGACCACUUUGUU	21.8	19.8		
CGUCGAUACCAGAAGGACAUGAGGAUCACCCAUGUAGGAUAUGGGUGACCGGGAUGGUGGACACGGUGCCCGGGCACAUGCGAC			81.8	14.9
GUGGUGCAUAUACGUGGAUGUACAUGAGGAUCACCCAUGUAAGAGGAUAUGCGGAUACUAGCUCAGUAGAAGGCUUACAAAUGA	9.74	9.15		
AUCCUACAUGAGGAUCACCCAUGUGACGCCUCGAUAGGAUAUGCGUGUGCCUUGGCGCAUGCAGAAGGAUUGUAGC			43.6	237
GCGUAUAUAUGAUUUAUUUAACAGUCAGAAGGUGAGAAGACGACAUGAGGAUCACCCAUGUUAUUCAAGGAUAUGAUAAUGCGC			24.9	11.4
AUUAUUUACAUAGGAUAUUGUUACAUGAGGAUCACCCAUGUUAUUUGGGAAUUAGGAAUAUUUUACAAGAAGGAUGUUGUUACA			87.4	67
CUCAAACAUGAGGAUCACCCAUGUGUUGUCAUGGGAGGAUAUCCAAGUUCGUUGUAGUCGGGAGAAGGCCUAUGUC			213	41.1

Sequence	apparent Kd [1] [nM]	apparent Kd [2] [nM]	apparent Kd [3] [nM]	apparent Kd [4] [nM]
GGCGGUCGGGAGGAUAUUCGGGCUGUUUGGCUUGGAGAAGGCUCGACAUGAGGAUCACCCAUGUUGGUGUUUCC	561	103		
UGCGUAUACGGAGGAUAUGUACAGGUCGCCGUACAUGAGGAUCACCCAUGUGCAGAAGGCCGUAGCGCUAAACUGGAUUGCAAU	11.4	57.3		
AGAAAUUCAGGAUAUACAUGAGGAUCACCCAUGUUUGGCGGAGGCGCCGAGAUCCCACGUAGAAGGGAAAAGAC	28	50.6		
AUCCGUCGUGUGAGGAUAUAAGAGUUCAAGGUUGUUUAGAAGGUACAUGAGGAUCACCCAUGUCACCCUGAUUG	14.9	14.9		
GCACUGGAUGUAGGAUAUCAGGACGAUAAGUCCUGAGAAGGACAUGAGGAUCACCCAUGUGAUAAUUCCAGUGCAAAUAAUAUA	14.3	31		
GUGAAGAAUUAAGGAUAUUGAAUACAUAUGUUUAACAUGAGGAUCACCCAUGUGGGUUGCGGUAUCGAGAAGGUAAAUUACUGG			111	126
GUAAAUCAUGUAGGAUAUGCAUGGCGAAGCUACGCAGAAGGACAUGAGGAUCACCCAUGUCUCUCCGUCUGCAUACAGACGGAG	26.9	230		
GCACAUGGCAUAGGAUAUAGUUCUAUUGUUUAAAUAGGUAGUUGGACUUAACUAGAAGGAUGUUACAUGAGGAUCACCCAUGUU			11.2	11.3
CUUAGACAUGAGGAUCACCCAUGUGAGGAUAUGAUGCAGCAGUGGUCUACGCUGUGCAUCAGAAGGCACAUAUG	120	155		
UAUAUGUCAGGAUAUCGAUUGGAGCGGAAUUUAGCUUUGGUCGAGAAGGGACAUGAGGAUCACCCAUGUUCCUC	30	142		
AACUUCAGAGGAUAUACAUGAGUGAAAAAAGUCUGAUAACUACAUGAGGAUCACCCAUGUAGAAGGCUGUAGCA	29.1	35.4		
CUAGCGAGUGAGAAGGCCAGCUUUUAUACAUGAGGAUCACCCAUGUAGCCCUAAAGGGUAUGCAUGGAGGAUAUCACGAGCCUG			11.7	7.03
CGGCAAGUCACAGGAUAUGGUGAUGUACAUGAGGAUCACCCAUGUCCGUCUUCUCUCACAAGAUGCCAGAAGGGUGACCUCCGG			760	131
AUUAUGAAGCAGUUAUAACUCUAAACAUGAGGAUCACCCAUGUAGGAUAUCAGCACGAUAAGUGCUGAGAAGGACAUCUGCUUC	15.3	18.4		
CUGAUGUUAGGAUAUCAGGUUGCGCGCGAAGGCACGCAGCAUGAGAAGGAACAUGAGGAUCACCCAUGUGACGA	40.6	132		
GGCGGUGACAUAGGAUAUCUUCUAAUGCACAUGAGGAUCACCCAUGUCGCUACGCACGGGUUUGAAGAGAAGGGUGUUCGUGCC			346	286
AGCUACGUUUCGUAGCAGUGUCAUCGAGAAGGCCCUGACAUGAGGAUCACCCAUGUUGUUACAUGGGAGGAUAUCGAUGAUACG			12.2	4.68
CUUUUGUGAGGAUAUCAGUAGUAAAAAAAUAAAAUUAUUACUGAGAAGGCACAUGAGGAUCACCCAUGUUCCUC	34	196		
UCAUUUAUCACAGGAUAUAUUAGUAUACAGUUGUUUGGCUCUUACAUAUUAAUAGAAGGGUGCAACAUGAGGAUCACCCAUGUA			262	102
ACGACGAAAGUCGAACGAUGUAGCAGAAGGACAUGAGGAUCACCCAUGUUAUCUGUAAUAGACAUGUAGGAUAUGCUACAUCGA	7.89	41.5		
AUUUAUGGCCAGAAGGACAUGAGGAUCACCCAUGUAGGAUAUGGACGAUUUUGCUCGGCGGCUUGUUUAGGAAGCACCGGUGGU			10.7	6.85
GCUGUCGCAUGAGGAUAUGGUCAGCUUUGCUGACCAGAAGGCAUGUCAAUAGACAUGAGGAUCACCCAUGUAGUUUGGGCGGCU			985	99.2
ACCAUAAACAUAGGAUAUAGAAUAAGAACUACUUACAUGAGGAUCACCCAUGUUAUAUUUGGGUACUAGAAGGAUGAGUGUUAA			387	259
GUAGCAUACAGAGGAUAUCUUUACCGGAAACGGACAUGAGGAUCACCCAUGUGGCGAAAGCCUAGGGAGAAGGCUGAAUGCUAC			11.6	12.3
GCGUUCUUGUAGAAGGUACAUGAAAUCUAUUUUUAACACAUGAAACAUGAGGAUCACCCAUGUUGUAAGGAUAUACAUGAACGC			7.26	6.09
AGAAACUACGAGAAGGACAUGUGAACCUUCAACUACAUGAGGAUCACCCAUGUAGGAUAUCGUAGUUUCAGGAUCGUGAGAUCA	5.93	6.44		
AGCUACGUUUCGUAGCAGCUAGGUGAGGAUAUUCAAUUUUUCACAUGAGGAUCACCCAUGUAAAAGAAGAAGGCGCCUAGAAAG			4.28	4.25
